Data: ChEMBL document CHEMBL1629700, “Assessment of oritavancin serum protein binding across species” (Antimicrob Agents Chemother, 2010)
≈ marks a conversion by molar mass, not a printed value.

Tests used:
[1] = tested on: Staphylococcus aureus; test: Antibacterial activity against Staphylococcus aureus ATCC 29213 grown in CAMHB medium by broth microdilution method in presence of 50 ug/ml CaCl2 and 95% human serum; type: functional
Method in brief: (§1)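 Broth microdilution MIC run in a matrix of 95% pooled serum, or 95% ultrafiltrate of that serum (50 kDa cutoff, albumin excluded), plus 5% CAMHB. Arithmetic dilutions ran from 20 to 0.3 μg/ml in CAMHB with 50 μg/ml CaCl2. Means came from 8 replicates (mouse 4 to 8). Beagle dog serum was used for dog.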

[2] = tested on: Staphylococcus aureus; test: Ratio of MIC for Staphylococcus aureus ATCC 29213 grown in CAMHB medium in presence of 95% mouse serum to MIC for Staphylococcus aureus ATCC 29213 in presence of 95% mouse serum ultrafiltrate; type: functional
Method in brief: (§2)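 The fold increase is the mean arithmetic broth microdilution MIC in 95% serum (plus 5% CAMHB) divided by the mean MIC in 95% serum ultrafiltrate (plus 5% CAMHB). The ultrafiltrate was prepared with a 50 kDa cutoff that excludes albumin. Replicates were 8 per condition, or 4 to 8 for mouse. The same data give % bound = (1 − MIC ultrafiltrate/MIC serum) × 100.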

[3] = tested on: Staphylococcus aureus; test: Ratio of MIC for Staphylococcus aureus ATCC 29213 grown in CAMHB medium in presence of 95% rat serum to MIC for Staphylococcus aureus ATCC 29213 in presence of 95% rat serum ultrafiltrate; type: functional; method in brief: as §2
[4] = tested on: Staphylococcus aureus; test: Ratio of MIC for Staphylococcus aureus ATCC 29213 grown in CAMHB medium in presence of 95% dog serum to MIC for Staphylococcus aureus ATCC 29213 in presence of 95% dog serum ultrafiltrate; type: functional; method in brief: as §2
[5] = (§3) Protein binding in mouse serum by broth microdilution method; type: ADME, cell-free; conditions: read-out: PB (converted)
Method in brief: (§4)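 Pooled serum (dog: beagle) and its ultrafiltrate (50 kDa cutoff, excludes albumin) were used. Broth microdilution MICs against S. aureus ATCC 29213 were read with arithmetic drug dilutions, made in CAMHB with 0.002% polysorbate-80, in 95% serum or 95% ultrafiltrate plus 5% CAMHB. % bound = (1 − mean MIC ultrafiltrate/mean MIC serum) × 100. Human, rat and dog used 8 replicates; mouse used 4–8.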

[6] = Protein binding in human serum by broth microdilution method; type: ADME, cell-free; conditions: read-out: PB (converted); method in brief: as §4
[7] = Protein binding in rat serum by broth microdilution method; type: ADME, cell-free; conditions: read-out: PB (converted); method in brief: as §4
[8] = Protein binding in dog serum by broth microdilution method; type: ADME, cell-free, Canis lupus familiaris; conditions: read-out: PB (converted); method in brief: as §4
[9] = tested on: Staphylococcus aureus; test: Antibacterial activity against Staphylococcus aureus ATCC 29213 grown in CAMHB medium by broth microdilution method in presence of 50 ug/ml CaCl2 and 95% rat serum ultrafiltrate; type: functional; method in brief: as §1
[10] = tested on: Staphylococcus aureus; test: Antibacterial activity against Staphylococcus aureus ATCC 29213 grown in CAMHB medium by broth microdilution method in presence of 50 ug/ml CaCl2 and 95% rat serum; type: functional; method in brief: as §1
[11] = tested on: Staphylococcus aureus; test: Antibacterial activity against Staphylococcus aureus ATCC 29213 grown in CAMHB medium by broth microdilution method in presence of 50 ug/ml CaCl2 and 95% dog serum ultrafiltrate; type: functional; method in brief: as §1
[12] = tested on: Staphylococcus aureus; test: Antibacterial activity against Staphylococcus aureus ATCC 29213 grown in CAMHB medium by broth microdilution method in presence of 50 ug/ml CaCl2 and 95% dog serum; type: functional; method in brief: as §1
[13] = tested on: Staphylococcus aureus; test: Ratio of MIC for Staphylococcus aureus ATCC 29213 grown in CAMHB medium in presence of 95% human serum to MIC for Staphylococcus aureus ATCC 29213 in presence of 95% human serum ultrafiltrate; type: functional; method in brief: as §2
[14] = tested on: Staphylococcus aureus; test: Antibacterial activity against Staphylococcus aureus ATCC 29213 grown in CAMHB medium by broth microdilution method in presence of 50 ug/ml CaCl2 and 95% mouse serum ultrafiltrate; type: functional; method in brief: as §1
[15] = tested on: Staphylococcus aureus; test: Antibacterial activity against Staphylococcus aureus ATCC 29213 grown in CAMHB medium by broth microdilution method in presence of 50 ug/ml CaCl2 and 95% mouse serum; type: functional; method in brief: as §1
[16] = tested on: Staphylococcus aureus; test: Antibacterial activity against Staphylococcus aureus ATCC 29213 grown in CAMHB medium by broth microdilution method in presence of 50 ug/ml CaCl2; type: functional
Method in brief: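 Broth microdilution per CLSI M7-A8 in cation-adjusted Mueller-Hinton broth with 50 μg/ml CaCl2. Arithmetic dilution steps of 5 μg/ml from 20 to 10 μg/ml, 1 μg/ml from 10 to 2, 0.5 μg/ml from 2 to 1, and 0.1 μg/ml from 1 to 0.3 μg/ml. Mean of 8 replicates.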

[17] = tested on: Staphylococcus aureus; test: Antibacterial activity against Staphylococcus aureus ATCC 29213 grown in CAMHB medium by broth microdilution method in presence of 50 ug/ml CaCl2 and 95% human serum ultrafiltrate; type: functional; method in brief: as §1
[18] = tested on: Serum; test: as §3; type: ADME, cell-free; method in brief: as §4
[19] = tested on: Staphylococcus aureus; test: Antibacterial activity against Staphylococcus aureus ATCC 29213 grown in CAMHB medium by broth microdilution method in presence of 95% dog serum ultrafiltrate; type: functional
Method in brief: (§5)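 Broth microdilution MIC run in a matrix of 95% pooled serum, or 95% serum ultrafiltrate (50 kDa cutoff filter, albumin excluded), plus 5% CAMHB. Drug dilution steps were arithmetic and prepared in CAMHB. Means came from 8 replicates per condition (mouse 4 to 8). Dog serum came from beagles.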

[20] = tested on: Staphylococcus aureus; test: Antibacterial activity against Staphylococcus aureus ATCC 29213 grown in CAMHB medium by broth microdilution method in presence of 95% dog serum; type: functional; method in brief: as §5
[21] = tested on: Staphylococcus aureus; test: Antibacterial activity against Staphylococcus aureus ATCC 29213 grown in CAMHB medium by broth microdilution method in presence of 95% mouse serum ultrafiltrate; type: functional; method in brief: as §5
[22] = tested on: Staphylococcus aureus; test: Antibacterial activity against Staphylococcus aureus ATCC 29213 grown in CAMHB medium by broth microdilution method in presence of 95% mouse serum; type: functional; method in brief: as §5
[23] = tested on: Staphylococcus aureus; test: Antibacterial activity against Staphylococcus aureus ATCC 29213 grown in CAMHB medium by broth microdilution method in presence of 95% rat serum ultrafiltrate; type: functional; method in brief: as §5
[24] = tested on: Staphylococcus aureus; test: Antibacterial activity against Staphylococcus aureus ATCC 29213 grown in CAMHB medium by broth microdilution method in presence of 95% rat serum; type: functional; method in brief: as §5
[25] = tested on: Staphylococcus aureus; test: Antibacterial activity against Staphylococcus aureus ATCC 29213 grown in CAMHB medium by broth microdilution method; type: functional
Method in brief: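 MIC determined by broth microdilution under CLSI M7-A8 conditions in cation-adjusted Mueller-Hinton broth, using arithmetic drug dilution steps.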

[26] = tested on: Staphylococcus aureus; test: Antibacterial activity against Staphylococcus aureus ATCC 29213 grown in CAMHB medium by broth microdilution method in presence of 95% human serum ultrafiltrate; type: functional; method in brief: as §5
[27] = tested on: Staphylococcus aureus; test: Antibacterial activity against Staphylococcus aureus ATCC 29213 grown in CAMHB medium by broth microdilution method in presence of 95% human serum; type: functional; method in brief: as §5
[28] = tested on: Staphylococcus aureus; test: Antibacterial activity against Staphylococcus aureus ATCC 29213 grown in CAMHB medium by broth microdilution method in presence of 0.002% polysorbate 80 and 95% rat serum; type: functional
Method in brief: (§6)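 Broth microdilution with arithmetic drug dilutions prepared in CAMHB containing 0.002% polysorbate-80. Test medium was 95% pooled serum or 95% serum ultrafiltrate plus 5% CAMHB. Ultrafiltrate was made on 50 kDa cutoff ultrafilters, which exclude albumin. Means came from 8 replicates for human, rat and dog, and from 4 to 8 replicates for mouse.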

[29] = Plasma protein binding in human by broth microdilution method; type: ADME, cell-free; conditions: read-out: PPB (converted)
[30] = Plasma protein binding in rat; type: ADME, cell-free; conditions: read-out: PPB
[31] = Plasma protein binding in human at 1 to 91 ug/ml by DCC adsorption method; type: ADME, cell-free; conditions: read-out: PB (converted)
[32] = target: Albumin (Homo sapiens, UniProt P02768); test: Binding affinity to human serum albumin at 0.2 ug/ml; type: ADME
[33] = tested on: Staphylococcus aureus; test: Antibacterial activity against Staphylococcus aureus ATCC 29213 grown in CAMHB medium by broth microdilution method in presence of 0.002% polysorbate 80 and 95% dog serum ultrafiltrate; type: functional; method in brief: as §6
[34] = tested on: Staphylococcus aureus; test: Antibacterial activity against Staphylococcus aureus ATCC 29213 grown in CAMHB medium by broth microdilution method in presence of 0.002% polysorbate 80 and 95% dog serum; type: functional; method in brief: as §6
[35] = tested on: Staphylococcus aureus; test: Antibacterial activity against Staphylococcus aureus ATCC 29213 grown in CAMHB medium by broth microdilution method in presence of 0.002% polysorbate 80 and 95% mouse serum ultrafiltrate; type: functional; method in brief: as §6
[36] = tested on: Staphylococcus aureus; test: Antibacterial activity against Staphylococcus aureus ATCC 29213 grown in CAMHB medium by broth microdilution method in presence of 0.002% polysorbate 80 and 95% mouse serum; type: functional; method in brief: as §6
[37] = tested on: Staphylococcus aureus; test: Antibacterial activity against Staphylococcus aureus ATCC 29213 grown in CAMHB medium by broth microdilution method in presence of 0.002% polysorbate 80 and 95% rat serum ultrafiltrate; type: functional; method in brief: as §6
[38] = tested on: Staphylococcus aureus; test: Antibacterial activity against Staphylococcus aureus ATCC 29213 grown in CAMHB medium by broth microdilution method in presence of 0.002% polysorbate 80; type: functional
Method in brief: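 Broth microdilution per CLSI M7-A8 in cation-adjusted Mueller-Hinton broth with 0.002% polysorbate-80. Arithmetic dilution steps of 0.5 μg/ml from 3 to 1 μg/ml, 0.1 μg/ml from 1 to 0.3, 0.05 μg/ml from 0.3 to 0.1, and 0.01 μg/ml from 0.1 to 0.04 μg/ml. Mean of 8 replicates.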

[39] = tested on: Staphylococcus aureus; test: Antibacterial activity against Staphylococcus aureus ATCC 29213 grown in CAMHB medium by broth microdilution method in presence of 0.002% polysorbate 80 and 95% human serum ultrafiltrate; type: functional; method in brief: as §6
[40] = tested on: Staphylococcus aureus; test: Antibacterial activity against Staphylococcus aureus ATCC 29213 grown in CAMHB medium by broth microdilution method in presence of 0.002% polysorbate 80 and 95% human serum; type: functional; method in brief: as §6

Chain of Albumin (P02768 whole entry): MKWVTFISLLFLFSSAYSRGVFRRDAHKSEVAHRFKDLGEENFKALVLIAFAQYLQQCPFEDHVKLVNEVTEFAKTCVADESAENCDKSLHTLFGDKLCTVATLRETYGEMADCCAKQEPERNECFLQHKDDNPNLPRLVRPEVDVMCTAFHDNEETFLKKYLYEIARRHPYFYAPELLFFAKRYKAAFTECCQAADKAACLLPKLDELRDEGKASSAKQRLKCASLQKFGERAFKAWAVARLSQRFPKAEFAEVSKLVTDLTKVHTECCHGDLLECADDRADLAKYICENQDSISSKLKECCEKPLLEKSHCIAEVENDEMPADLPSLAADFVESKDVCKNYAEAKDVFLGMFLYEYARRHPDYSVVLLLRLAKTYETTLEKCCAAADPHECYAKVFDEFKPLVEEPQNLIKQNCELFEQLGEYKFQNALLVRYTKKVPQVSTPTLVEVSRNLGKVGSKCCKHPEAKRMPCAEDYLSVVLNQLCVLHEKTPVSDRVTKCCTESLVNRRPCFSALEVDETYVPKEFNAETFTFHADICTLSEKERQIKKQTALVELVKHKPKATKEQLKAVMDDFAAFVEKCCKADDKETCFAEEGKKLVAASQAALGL

## CCCCCCCCCC(=O)N[C@@H](Cc1c[nH]c2ccccc12)C(=O)N[C@H](CC(N)=O)C(=O)N[C@@H](CC(=O)O)C(=O)N[C@@H]1C(=O)NCC(=O)N[C@@H](CCCN)C(=O)N[C@@H](CC(=O)O)C(=O)N[C@H](C)C(=O)N[C@@H](CC(=O)O)C(=O)NCC(=O)N[C@H](CO)C(=O)N[C@@H]([C@H](C)CC(=O)O)C(=O)N[C@@H](CC(=O)c2ccccc2N)C(=O)O[C@@H]1C
[1]
  MIC: 3 µg/mL
[2]
  Ratio: 4.2
[3]
  Ratio: 2.9
[4]
  Ratio: 3.9
[5]
  fraction unbound: 0.24
[6]
  fraction unbound: 0.171
[7]
  fraction unbound: 0.344
[8]
  fraction unbound: 0.255
[9]
  MIC: 0.538 µg/mL
[10]
  MIC: 1.56 µg/mL
[11]
  MIC: 0.638 µg/mL
[12]
  MIC: 2.5 µg/mL
[13]
  Ratio: 5.8
[14]
  MIC: 3 µg/mL
[15]
  MIC: 12.5 µg/mL
[16]
  MIC: 0.975 µg/mL
[17]
  MIC: 0.513 µg/mL

## CO/N=C(\C(=O)N[C@@H]1C(=O)N2C(C(=O)O)=C(CSc3nc(=O)c(O)nn3C)CS[C@H]12)c1csc(N)n1 [CEFTRIAXONE]
[2]
  Ratio: 1.6
[3]
  Ratio: 1.5
[4]
  Ratio: 1.3
[18]
  Protein binding: 37.5%
[6]
  fraction unbound: 0.074
[7]
  fraction unbound: 0.66
[8]
  fraction unbound: 0.791
[19]
  MIC: 1.09 µg/mL
[20]
  MIC: 1.38 µg/mL
[13]
  Ratio: 13.5
[21]
  MIC: 3.75 µg/mL
[22]
  MIC: 6 µg/mL
[23]
  MIC: 3.88 µg/mL
[24]
  MIC: 5.88 µg/mL
[25]
  MIC: 3.5 µg/mL (≈ 6.31 µM)
[26]
  MIC: 2.88 µg/mL
[27]
  MIC: 38.8 µg/mL

## CN[C@H](CC(C)C)C(=O)N[C@H]1C(=O)N[C@@H](CC(N)=O)C(=O)N[C@H]2C(=O)N[C@H]3C(=O)N[C@H](C(=O)N[C@H](C(=O)O)c4cc(O)cc(O)c4-c4cc3ccc4O)[C@H](O[C@H]3C[C@](C)(N)[C@@H](O)[C@H](C)O3)c3ccc(c(Cl)c3)Oc3cc2cc(c3O[C@@H]2O[C@H](CO)[C@@H](O)[C@H](O)[C@H]2O[C@H]2C[C@](C)(NCc3ccc(-c4ccc(Cl)cc4)cc3)[C@@H](O)[C@H](C)O2)Oc2ccc(cc2Cl)[C@H]1O [ORITAVANCIN]
[28]
  MIC: 0.313 µg/mL
[2]
  Ratio: 6.8
[3]
  Ratio: 5.7
[4]
  Ratio: 7.8
[29]
  fraction unbound: 0.125
[30]
  fraction unbound: < 0.2
[31]
  fraction unbound: 0.143
[32]
  fraction unbound at 0.2 ug/ml: 0.21
[33]
  MIC: 0.061 µg/mL
[34]
  MIC: 0.475 µg/mL
[13]
  Ratio: 5.5
[35]
  MIC: 0.079 µg/mL
[36]
  MIC: 0.538 µg/mL
[37]
  MIC: 0.055 µg/mL
[38]
  MIC: 0.08 µg/mL
[39]
  MIC: 0.14 µg/mL
[40]
  MIC: 0.775 µg/mL
